Tests used:
[1] = molecular target: human placental alkaline phosphatase (Homo sapiens, UniProt P05187); assay: Hydrolysis in human placental alkaline phosphatase solution; type: in vitro ADME; settings: human placental ALP 0.5 unit/mL, prodrug 100 μM, Tris pH 7.6, 37 °C
BxPC-3 xenograft = assay: Efficacy study in BxPC-3 pancreatic cancer xenograft mouse model; type: in vivo
Method in brief: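 Female Foxn nu/nu mice (4 weeks old on arrival) received 3.5 × 10^6 BxPC-3 cells in 50:50 Cultrex BME:DMEM, injected subcutaneously into the right hind flank. At ~95 mm3 they were stratified into four groups of eight. […] Dosing ran 21 days, then 25 days of follow-up. Caliper volume, (W² × L)/2, and body weight were recorded biweekly. Analysis used a mixed model with Dunnett post hoc.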

[2] = through a range of pH's; cited from earlier work
[3] = previously measured; cited from earlier work

Chain of human placental alkaline phosphatase (P05187 23-535): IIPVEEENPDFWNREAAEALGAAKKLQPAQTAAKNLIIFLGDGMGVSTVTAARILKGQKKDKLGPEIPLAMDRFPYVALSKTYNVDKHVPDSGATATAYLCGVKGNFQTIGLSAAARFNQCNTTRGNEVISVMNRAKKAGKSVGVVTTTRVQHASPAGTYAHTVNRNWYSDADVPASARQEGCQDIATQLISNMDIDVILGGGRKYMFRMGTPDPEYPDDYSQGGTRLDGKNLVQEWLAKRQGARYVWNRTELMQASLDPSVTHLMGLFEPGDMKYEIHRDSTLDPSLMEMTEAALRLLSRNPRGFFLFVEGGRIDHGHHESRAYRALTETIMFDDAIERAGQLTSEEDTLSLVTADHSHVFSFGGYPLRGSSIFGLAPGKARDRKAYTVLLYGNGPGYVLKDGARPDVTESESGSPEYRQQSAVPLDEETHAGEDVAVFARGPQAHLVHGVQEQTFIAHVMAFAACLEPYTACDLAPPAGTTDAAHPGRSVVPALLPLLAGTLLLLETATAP

CC(=O)O[C@H]1C(=O)[C@@]2(C)[C@H]([C@H](OC(=O)c3ccccc3)[C@]3(O)C[C@H](OC(=O)[C@H](OC(=O)OCc4cc(C(=O)O)ccc4OP(=O)(O)O)[C@@H](NC(=O)c4ccccc4)c4ccccc4)C(C)=C1C3(C)C)[C@]1(OC(C)=O)CO[C@@H]1C[C@@H]2O [Compound 8i, 3-((((((1S,2 R)-1-benzamido-3-(((2aR,4S,4aS,6 R,9S,11S,12S,12aR,12bS)-6,12b-diacetoxy-12-(benzoyloxy)-4,11-dihydroxy-4a,8,13,13-tetramethyl-5-oxo-2a,3,4,4a,5,6,9,10,11,12,12a,12b-dodecahydro-1H-7,11-methanocyclodeca[3,4]benzo[1,2-b]oxet-9-yl)oxy)-3-oxo-1-phenylpropan−2-yl)oxy)carbonyl)oxy)methyl)-4-(phosphonooxy)benzoic acid]
Hydrolysis rate in ALP (drug formation rate) [1]: 2.13 pmol/min

CC(=O)O[C@H]1C(=O)[C@@]2(C)[C@H]([C@H](OC(=O)c3ccccc3)[C@]3(O)C[C@H](OC(=O)[C@H](OC(=O)OCc4cc(P(=O)(O)O)ccc4OP(=O)(O)O)[C@@H](NC(=O)c4ccccc4)c4ccccc4)C(C)=C1C3(C)C)[C@]1(OC(C)=O)CO[C@@H]1C[C@@H]2O [Compound 8vi, (3-((((((1S,2 R)-1-benzamido-3-(((2aR,4S,4aS,6 R,9S,11S,12S,12aR,12bS)-6,12b-diacetoxy-12-(benzoyloxy)-4,11-dihydroxy-4ª,8,13,13-tetramethyl−5-oxo-2ª,3,4,4ª,5,6,9,10,11,12,12ª,12b-dodecahydro-1H-7,11-methanocyclodeca[3,4]benzo[1,2-b]oxet-9-yl)oxy)-3-oxo-1-phenylpropan-2-yl)oxy)carbonyl)oxy)methyl)-4-(phosphonooxy)phenyl)phosphonic acid]
Hydrolysis rate in ALP (drug formation rate) [1]: 1.44 pmol/min
Tumor growth inhibition (TGI) (BxPC-3 xenograft; 25 mg/kg PO QOD in saline, following the 21-day dosing period): –15%
Tumor growth inhibition (TGI) (BxPC-3 xenograft; 75 mg/kg PO QOD in saline, following the 25-day observation period): 84%
Toxicity during dosing (BxPC-3 xenograft; 25 and 75 mg/kg PO QOD, 21 days): no appreciable toxicity

CNC(=O)c1ccc(N2C(=S)N(c3ccc(C#N)c(C(F)(F)F)c3)C(=O)C2(C)C)cc1F [Enzalutamide, enzalutamide]
Solubility in water [2]: < 0.1 µg/mL

CC(=O)O[C@H]1C(=O)[C@@]2(C)[C@H]([C@H](OC(=O)c3ccccc3)[C@]3(O)C[C@H](OC(=O)[C@H](O)[C@@H](NC(=O)c4ccccc4)c4ccccc4)C(C)=C1C3(C)C)[C@]1(OC(C)=O)CO[C@@H]1C[C@@H]2O [Paclitaxel, paclitaxel, reference compound]
Oral bioavailability [3]: < 6%
Tumor growth inhibition (TGI) (BxPC-3 xenograft; 12.5 mg/kg IV QWK in Cremophor EL, following the 21-day dosing period): 78%
Tumor growth inhibition (TGI) (BxPC-3 xenograft; 12.5 mg/kg IV QWK in Cremophor EL, following the 25-day observation period): 51%

Source: PMC11445516 (Nature Communications, 2024)
